# Hits are enriched below; roughly 3.6% of the tested compounds scored in any of these assays.
# Measles CPE = protection of cells from measles virus; Measles virus-infected cells, CPE protection, absorbance; protection (pct of control), % at 4 µM; hit rate 1.5% among 140,000; AID 841; in the data active = protection mostly above about 24%, no sharp cut-off; inactive = mostly below about 26%
# Yeast growth inh = yeast BB579 growth reduction in restrictive medium; inhibition, % at 10 µM; hit rate 0.51% among 140,000; S. cerevisiae BB579 growth, OD615, 48 h; AID 804;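 active = inhibition above a set limit, 3 SD over the mean compound inhibition, cut at about 44% in these data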
#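 Test system: S. cerevisiae DeaD strain BB579 yeast; Medium: restrictive CSMM-D medium; Compound: one dose, 10 µM compound with 0.25% DMSO; Incubation: 4 h cell preincubation, 48 h compound exposure, 30 °C humidified; Signal: OD at 615 nm; Benchmarks: amphotericin B at 10 µg/mL as positive control.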
# RAM network inh = blocks the yeast RAM network | S. cerevisiae dse1pr::URA3 reporter, 5-FOA growth OD615, 2 d; analog-sensitive cbk1-as2 kinase mutant strain | inhibition, % at 50 µM | hit rate 1.8% among 190,000 | AID 868;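 active = inhibition above a set limit, 3 SD over mean compound inhibition, cut at about 8.4% in these data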;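 also: 0% = DMSO-only wells with no growth and 100% = 10 µM 1-NA-PP1 full growth; inhibition rescues growth on 5-FOA so higher OD means more RAM inhibition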
# Yeast life ext = extends the lifespan of yeast; AID 775; S. cerevisiae growth with nicotinamide, OD615; deaD strain in restrictive glucose medium; hit rate 0.68% among 130,000; inhibition of the nicotinamide effect, % at 10 µM;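 active = inhibition above a set limit, placed 3 SD over the median of all compounds, cut at about 26% in these data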;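 also: 0% = nicotinamide-treated wells and 100% = cells grown without nicotinamide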
#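 Measured by: optical density (absorbance) at 615 nm; System: modified budding yeast, DeaD strain; Medium: restrictive CSMM-D dextrose medium; Timing: 4 h preincubation then 48 h treatment at 30 °C.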
# Starred values were filed as active, the others as inactive; nt = not tested or not shown.
SMILES,Measles CPE,Yeast growth inh,RAM network inh,Yeast life ext
O=C(CCl)Nc1nc(-c2ccco2)c(-c2ccco2)s1,5,39,1,-4
NC1=NS(=O)(=O)NC1c1ccc(F)cc1 (configuration not stated),nt,nt,2,nt
N#CCC(=O)N/N=C/c1ccc(OCC(=O)Nc2ccc(F)cc2)cc1,nt,nt,2,nt
COc1ccc(-c2nc3c(-c4ccc(F)cc4)cnn3cc2C)cc1F,nt,nt,4,nt
CC(C)CC(C(=O)O)N(Cc1ccccc1)Cc1ccccc1 (configuration not stated),-1,-26,2,nt
O=C(c1ccc(Cl)cc1)N1CCCCC(Sc2nnc(-c3ccc4c(c3)OCO4)o2)C1=O (configuration not stated),39*,-21,1,-2
O=C(O)CCCNc1c(C(=O)Nc2ccc(Cl)cc2)cc([N+](=O)[O-])cc1[N+](=O)[O-],nt,nt,6,nt
COC(=O)c1ccc(Cl)c(NC(=O)CN2CCN(Cc3ccccc3)CC2)c1,36*,-8,0,-5
O=C(C[n+]1ccc(C(=O)NCc2ccccc2)cc1)c1ccc(OC(F)F)cc1,nt,nt,0,nt
COc1cc(/C=N/n2c(C)nnc2C)cc(OC)c1OC,5,-38,0,-12
COc1ccc(-n2c(COc3ccc(Cl)cc3)nnc2SCc2ccc(C#N)cc2)cc1,24,-2,8,9
COc1cccc(-c2nnc3sc(-c4ccccc4)nn23)c1,6,-17,8.9*,nt
COC(=O)c1c(-c2ccccc2)csc1NC(=O)c1c(-c2ccccc2)noc1C,38*,-29,5,-5
CN1C(=O)C(c2nnc(Nc3cccc4ccccc34)s2)C2CC1(C)Oc1ccccc12 (configuration not stated),13,-48,9.0*,-4
O=[N+]([O-])c1ccc(N/N=C2/CCCCC2c2ccccn2)cc1 (configuration not stated),4,98*,-1,-10
O=C(NCc1ccc2c(c1)OCO2)c1ccc(COc2cccc(Cl)c2)o1,7,2,6,-17
Cc1ccc(NC(=O)CSc2nnc(-c3cnccn3)n2Cc2ccco2)cc1,1,-49,3,-9
Cc1cccc(/C=N/NC(=O)c2ccc(Br)cc2)c1,12,-42,2,-2
O=C(COc1ccc2ccc(=O)oc2c1)N1CCc2ccccc21,nt,nt,3,nt
N#Cc1c(Cl)nsc1NC(=O)c1ccccc1,nt,nt,0,nt
Cc1cc(NC(=O)CCCN2C(=O)c3cccc4cccc(c34)C2=O)no1,nt,nt,1,nt
CC(C)(C)c1ccc(C(=O)Nc2cccc([N+](=O)[O-])c2)cc1,7,-53,2,-4
Cc1onc(-c2ccccc2)c1C(=O)NC(=S)NNC(=O)c1ccc(O)cc1O,8,80*,1,0
COc1ccc2c(c1)C(c1ccccc1)=NNC(c1ccco1)=N2,49*,-29,3,-25
CCOC(=O)Cc1csc(NC(=O)c2ccc(S(=O)(=O)N3CCCCC3)cc2)n1,39*,-10,2,-7
SMILES,Measles CPE,Yeast growth inh,RAM network inh,Yeast life ext
Cc1cc(SCC(=O)OCC(=O)NCc2ccc3c(c2)OCO3)c(C)cc1Br,2,-16,11*,-1
COc1ccc(CN(CC(=O)NC2CCCCC2)C(=O)CCCC(=O)Nc2ccccn2)cc1,nt,nt,1,nt
CCOC(=O)c1cnc(-c2ccccc2)nc1Oc1cccc(Cl)c1,17,-35,8.9*,-3
CC1CCN(S(=O)(=O)c2ccc3nc(-c4ccccn4)cc(C(=O)NCCN(C)Cc4ccccc4)c3c2)CC1,nt,nt,-1,nt
O=C(NCc1ccccc1)C(=O)NCC1OCCN1S(=O)(=O)c1cccs1 (configuration not stated),36*,-33,4,2
CCCCOC(=O)CCNc1n[nH]c(=O)[nH]c1=O,56*,-45,3,-4
Cc1ccccc1Nc1nc(NCc2ccco2)c2ccccc2n1,nt,nt,1,nt
Nc1ccc(S(=O)(=O)N2CCCc3ccccc32)cc1,3,13,3,-3
CCn1c(=O)[nH]c2ccccc2c1=O,15,-46,1,-11
CCCCC(=O)NC(=S)NNS(=O)(=O)c1ccccc1,42*,-30,1,11
COC(=O)c1ccc(COc2cc(O)c3c(c2)OC(C)(C)CC3=O)cc1,1,-66,10*,0
Cc1onc(-c2ccccc2Cl)c1C(=O)Nc1cccc(-c2cn3cccnc3n2)c1,29,-44,9.0*,-4
COC(=O)c1sccc1NC(=O)CSc1cc(Cl)ccc1Cl,11,-34,9.5*,-14
COc1ccccc1NS(=O)(=O)c1cc([N+](=O)[O-])ccc1N/N=C/c1c[nH]c2ccccc12,3,5,10*,-1
